Measured values taken from ChEMBL document CHEMBL1132700, “Design, synthesis, structure-activity relationships, and biological characterization of novel arylalkoxyphenylalkylamine sigma ligands as potential antipsychotic drugs” (J Med Chem, 1999).
pIC50: −log10 of the molar value.

Columns and labels:
[1] = target: Serotonin 2 (5-HT2) receptor (Rattus norvegicus, UniProt P30994+P08909+P14842); test: Inhibitory concentration against radioligand [3H]ketanserin binding to 5-hydroxytryptamine 2 receptor in rat
Procedure, shortened: (§1)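 Male Wistar rat brain membranes in 50 mM Tris/HCl pH 7.7. Radioligands: PCP site 5 nM [3H]-PCP; D1 1 nM [3H]-SCH23390; 5-HT1A 0.2 nM [3H]-8-OH-DPAT; 5-HT2 5 nM [3H]-ketanserin; α1 0.2 nM [3H]-prazosin. Competition with at least five drug concentrations, filtration on PEI-soaked glass-fiber filters, scintillation counting, IC50 by nonlinear curve fit.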

Mus musculus [2] = test: Effect at an intraperitoneal dose of 10 mg/kg against methamphetamine-induced hyperlocomotion in mice; format: functional
Mus musculus [3] = species: Mus musculus; test: Effective dose against (+)-SKF-10047-induced stereotyped behavior in mice was determined; format: functional
Procedure, shortened: (§2)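 Male ICR mice (25–30 g, 10 per group) acclimatized at least 1 h. Test drug given orally 30 min before (+)-SKF10,047 30 mg/kg ip. Stereotypy scored on a 0–5 scale from 10 min post-injection, every 5 min for 40 min. Vehicle plus three doses were tested. Total score expressed as percent of control, and ED25 derived.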

[4] = target: Glutamate receptor ionotropic, NMDA 1 (Rattus norvegicus, UniProt P35439); test: Inhibitory concentration against radioligand [3H]PCP binding to PCP site of N-methyl-D-aspartate glutamate receptor in rat; procedure, shortened: as §1
D(2) dopamine receptor = D(2) dopamine receptor (Rattus norvegicus, UniProt P61169); test: Inhibitory concentration against radioligand [3H](-)-sulpiride binding to Dopamine receptor D2 in rat
Procedure, shortened: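 Striatal membranes from male Wistar rats (200–250 g), homogenized in 50 mM Tris/HCl pH 7.7, washed by repeated 50000g spins. Filtration on PEI-soaked glass-fiber filters, then scintillation counting. IC50 by nonlinear curve fitting, duplicate determinations.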

[5] = target: T1, Adrenergic receptor alpha-1 (Rattus norvegicus, UniProt P15823+P23944+P43140); test: Inhibitory concentration against radioligand [3H]prazosin binding to Alpha-1 adrenergic receptor in rat; procedure, shortened: as §1
T1 sequence (P15823 whole entry): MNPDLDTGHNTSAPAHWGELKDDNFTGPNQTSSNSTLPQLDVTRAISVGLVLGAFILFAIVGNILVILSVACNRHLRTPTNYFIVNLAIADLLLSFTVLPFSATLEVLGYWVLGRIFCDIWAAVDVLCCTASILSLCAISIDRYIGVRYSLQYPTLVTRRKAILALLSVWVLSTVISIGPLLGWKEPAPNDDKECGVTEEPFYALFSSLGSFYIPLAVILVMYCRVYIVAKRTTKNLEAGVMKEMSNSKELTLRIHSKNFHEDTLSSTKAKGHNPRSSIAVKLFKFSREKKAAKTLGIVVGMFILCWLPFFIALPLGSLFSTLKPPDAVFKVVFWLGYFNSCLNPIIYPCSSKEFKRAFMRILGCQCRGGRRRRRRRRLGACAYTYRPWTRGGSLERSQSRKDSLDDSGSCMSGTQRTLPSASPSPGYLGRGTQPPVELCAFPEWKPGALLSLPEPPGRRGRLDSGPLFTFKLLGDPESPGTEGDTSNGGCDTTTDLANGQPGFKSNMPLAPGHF
T1 sequence (P23944 whole entry): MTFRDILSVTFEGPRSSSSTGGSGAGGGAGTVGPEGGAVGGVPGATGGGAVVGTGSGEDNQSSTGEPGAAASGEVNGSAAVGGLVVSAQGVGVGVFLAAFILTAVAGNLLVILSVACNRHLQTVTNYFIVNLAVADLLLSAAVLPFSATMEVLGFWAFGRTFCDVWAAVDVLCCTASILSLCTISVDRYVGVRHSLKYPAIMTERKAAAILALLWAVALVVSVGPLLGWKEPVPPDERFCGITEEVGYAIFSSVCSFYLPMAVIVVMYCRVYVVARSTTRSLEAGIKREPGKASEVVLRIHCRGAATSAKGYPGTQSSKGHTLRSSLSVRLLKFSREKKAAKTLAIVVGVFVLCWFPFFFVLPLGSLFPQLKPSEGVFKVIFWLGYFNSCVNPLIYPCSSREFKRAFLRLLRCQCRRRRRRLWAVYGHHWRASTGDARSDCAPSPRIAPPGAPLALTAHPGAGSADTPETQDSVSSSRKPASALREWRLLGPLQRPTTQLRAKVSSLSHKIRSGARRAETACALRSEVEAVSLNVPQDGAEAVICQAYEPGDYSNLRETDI
T1 sequence (P43140 whole entry): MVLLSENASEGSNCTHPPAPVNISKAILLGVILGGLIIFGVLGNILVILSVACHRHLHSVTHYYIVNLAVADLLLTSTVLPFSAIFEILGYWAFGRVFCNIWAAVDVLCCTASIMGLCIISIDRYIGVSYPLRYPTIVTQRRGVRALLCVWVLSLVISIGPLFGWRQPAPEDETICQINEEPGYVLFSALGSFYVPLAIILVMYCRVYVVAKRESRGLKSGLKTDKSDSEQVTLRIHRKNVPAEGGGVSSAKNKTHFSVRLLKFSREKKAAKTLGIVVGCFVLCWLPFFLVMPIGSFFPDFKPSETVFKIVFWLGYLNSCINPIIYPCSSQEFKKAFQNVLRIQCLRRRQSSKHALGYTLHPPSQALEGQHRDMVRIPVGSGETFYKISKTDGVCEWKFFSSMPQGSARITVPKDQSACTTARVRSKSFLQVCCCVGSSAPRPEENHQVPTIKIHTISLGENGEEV

D(1A) dopamine receptor = D(1A) dopamine receptor (Rattus norvegicus, UniProt P18901); test: Inhibitory concentration against radioligand [3H]SCH-23390 binding to Dopamine receptor D1 in rat; procedure, shortened: as §1
[6] = target: T2, 5-hydroxytryptamine receptor 1A (Rattus norvegicus, UniProt P19327); test: Inhibitory concentration against radioligand [3H]hydroxy-2-(di-n-propylamino)-tetralin binding to 5-hydroxytryptamine 1A receptor in rat; procedure, shortened: as §1
T2 sequence (P19327 whole entry): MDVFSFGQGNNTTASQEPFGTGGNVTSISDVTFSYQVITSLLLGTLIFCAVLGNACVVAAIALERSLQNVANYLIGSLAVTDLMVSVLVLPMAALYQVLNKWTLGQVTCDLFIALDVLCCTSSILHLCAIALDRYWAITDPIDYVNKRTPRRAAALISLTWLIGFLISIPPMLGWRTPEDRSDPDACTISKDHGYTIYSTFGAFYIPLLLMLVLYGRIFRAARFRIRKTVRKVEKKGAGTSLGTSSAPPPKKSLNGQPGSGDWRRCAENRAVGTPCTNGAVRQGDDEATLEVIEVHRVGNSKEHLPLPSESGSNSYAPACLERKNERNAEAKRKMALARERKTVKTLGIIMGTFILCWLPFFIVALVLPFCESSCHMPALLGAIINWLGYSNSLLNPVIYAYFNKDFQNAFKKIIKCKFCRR

[7] = target: Sigma non-opioid intracellular receptor 1 (Rattus norvegicus, UniProt Q9R0C9); test: Inhibitory concentration against radioligand [3H]3-PPP binding to Sigma opioid receptor type 1 in rat brain membrane; format: cell membranes
Procedure, shortened: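 Rat whole-brain membranes from male Wistar rats (200–250 g), homogenized in 50 mM Tris/HCl pH 7.7, washed by repeated 50000g spins. Incubated with 2 nM [3H]-(+)-3-PPP and at least five concentrations of unlabeled drug. Filtered on polyethylenimine-soaked glass-fiber filters and counted by scintillation. IC50 from nonlinear curve fitting of competition data, duplicate determinations.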

Mus musculus [8] = test: Effect at an intraperitoneal dose of 30 mg/Kg against (+)-SKF-10047-induced stereotyped behavior in mice was determined; format: functional; procedure, shortened: as §2

Chain of D(1A) dopamine receptor (P18901 whole entry): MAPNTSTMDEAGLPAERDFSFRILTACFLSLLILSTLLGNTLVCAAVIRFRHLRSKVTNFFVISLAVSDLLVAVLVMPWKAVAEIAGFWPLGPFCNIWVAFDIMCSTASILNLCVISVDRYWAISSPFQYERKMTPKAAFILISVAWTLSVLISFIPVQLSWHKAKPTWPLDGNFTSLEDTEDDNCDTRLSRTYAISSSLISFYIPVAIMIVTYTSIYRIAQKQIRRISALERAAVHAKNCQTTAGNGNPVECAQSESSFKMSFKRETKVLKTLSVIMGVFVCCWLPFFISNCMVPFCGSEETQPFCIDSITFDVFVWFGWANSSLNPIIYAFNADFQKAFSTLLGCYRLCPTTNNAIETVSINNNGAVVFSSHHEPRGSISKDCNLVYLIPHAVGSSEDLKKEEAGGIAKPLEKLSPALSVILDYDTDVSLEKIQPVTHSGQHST
Chain of D(2) dopamine receptor (P61169 whole entry): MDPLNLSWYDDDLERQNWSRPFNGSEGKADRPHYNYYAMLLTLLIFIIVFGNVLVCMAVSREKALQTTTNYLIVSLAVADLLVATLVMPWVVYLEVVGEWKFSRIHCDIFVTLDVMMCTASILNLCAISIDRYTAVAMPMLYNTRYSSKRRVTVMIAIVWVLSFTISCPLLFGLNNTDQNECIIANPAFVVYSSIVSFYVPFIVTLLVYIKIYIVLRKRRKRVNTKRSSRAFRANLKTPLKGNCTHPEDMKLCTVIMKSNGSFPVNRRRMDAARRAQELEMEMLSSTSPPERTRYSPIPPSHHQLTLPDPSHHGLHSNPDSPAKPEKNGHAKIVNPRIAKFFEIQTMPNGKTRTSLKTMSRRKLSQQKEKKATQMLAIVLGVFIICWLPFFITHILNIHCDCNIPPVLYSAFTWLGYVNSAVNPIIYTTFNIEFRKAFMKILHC
Chain of Sigma non-opioid intracellular receptor 1 (Q9R0C9 whole entry): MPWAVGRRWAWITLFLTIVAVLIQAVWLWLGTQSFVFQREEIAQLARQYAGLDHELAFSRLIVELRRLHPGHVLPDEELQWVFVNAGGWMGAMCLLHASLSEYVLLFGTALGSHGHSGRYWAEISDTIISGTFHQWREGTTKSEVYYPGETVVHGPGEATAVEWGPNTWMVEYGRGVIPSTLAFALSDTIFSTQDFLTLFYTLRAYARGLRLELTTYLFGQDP

Row | SMILES | IC50 [1] | Control (Mus musculus [2]) | ED25 (Mus musculus [3]) | pIC50 [4] | pIC50 (D(2) dopamine receptor) | IC50 [5] | pIC50 (D(1A) dopamine receptor) | pIC50 [6] | pIC50 [7] | Control (Mus musculus [8])
1 | CCCN(CCC)CCc1ccc(OC)c(OCCc2ccccc2)c1.Cl | > 1 µM | 119% | 6.5 mg/kg | < 6.00 | < 6.00 | 10.8 µM | < 6.00 | 5.19 | – | –
2 | CCCN(CCC)CCCc1ccc(OC)c(OCCc2ccccc2)c1.Cl | > 1 µM | 99% | 44 mg/kg | < 6.00 | – | 14.1 µM | < 6.00 | 6.43 | 9.00 | –
3 | O=C(CCCN1CCC(O)(c2ccc(Cl)cc2)CC1)c1ccc(F)cc1 [HALOPERIDOL] | – | 7.3% | – | – | – | – | – | – | – | –
4 | CCCN(CCC)CCc1cccc(OC)c1OCc1ccccc1.O=C(O)C(=O)O | – | – | – | – | < 6.00 | – | – | – | 7.59 | 64%
5 | CCCN(CCC)CCc1cccc(OC)c1OCCc1ccccc1.Cl | 8.8 µM | 98% | 79 mg/kg | < 5.00 | < 6.00 | 11.7 µM | < 6.00 | 5.45 | – | –
6 | CCCN(CCC)CCc1cc(Cl)ccc1OCCc1ccccc1.O=C(O)C(=O)O | 0.196 µM | – | 235 mg/kg | < 6.00 | – | 0.09 µM | < 6.00 | 6.54 | – | –
